Laboratory results taken from paper PMC3545439 (Investigational new drugs, 2010).
Where two headings read alike, the source gives them in different places.

Legend:
[1] = cited from earlier work
patients = details: PO daily × 3 days, every 14 days, with infusional fluorouracil and leucovorin; cited from earlier work
[2] = tested on: patients with advanced solid tumors; assay: Phase I dose escalation: toxicity; format: in vivo, human
In short: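 Open-label, non-randomized 3+3 escalation in groups of 3–6, outpatient, with no intra-patient escalation. […] DLT was grade 4 hematologic or grade 3–4 non-hematologic toxicity (including diarrhea despite prophylaxis), or delay allowing fewer than 2 treatments in weeks 1–3. MTD was one level below the dose at which ≥2 patients had first-cycle DLT.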

[3] = Vorinostat serum pharmacokinetics in patients; format: in vivo, human
[4] = cited from earlier work; remark: listed apart in the source
[5] = Flavopiridol plasma pharmacokinetics in patients; format: in vivo, human

Compound | Cmax ([1]; read-out: average Cmax, vorinostat in combination with carboplatin and paclitaxel or FOLFOX) [µM] | Cmax ([1]; standard dose 400 mg PO daily continuously) [µM] | Cmax ([1]; vorinostat 900 mg/m^2 IV daily × 3 days every 3 weeks) [µM] | MTD of vorinostat (patients) | maximum tolerated dose (MTD) of vorinostat ([2]; 21-d schedule: days 1–3 and 8–10, with flavopiridol 60 mg/m^2 over 1 hr days 2 and 9) [mg/day] | maximum tolerated dose (MTD) of vorinostat ([2]; 28-d schedule: days 1–3 and 15–17, with split-dose flavopiridol days 2 and 16) [mg/day] | patients achieving vorinostat Cmax ≥2.5 μM ([3]; 800 mg dose level (MTD)) [%] | increase of vorinostat Cmax by flavopiridol ([3]; cycle 1 versus cycle −1, all patients, 95% CI 11%–43%) [%] | vorinostat level that enhances chemotherapy in vitro [4] [µM] | Cmax ([5]; human, plasma, intravenous) [µM] | patients achieving flavopiridol Cmax of ≥2 μM ([5]; patients tested (20)) [%] | maximum tolerated dose (MTD), flavopiridol ([2]; 21-d schedule, bolus over 1 hr days 2 and 9, with vorinostat 600 mg/d) [mg/m^2] | maximum tolerated dose (MTD), flavopiridol ([2]; 28-d schedule, split dose days 2 and 16, with vorinostat 800 mg/d)
O=C(CCCCCCC(=O)Nc1ccccc1)NO [vorinostat, suberoylanilide hydroxamic acid] | < 2 | ~2.5 | > 30 | 1,700 mg | 600 | 800 | 86 | 27 | > 2.5 | – | – | – | –
CN1CC[C@H](c2c(O)cc(O)c3c(=O)cc(-c4ccccc4Cl)oc23)[C@H](O)C1 [flavopiridol] | – | – | – | – | – | – | – | – | – | 3.92 | 90 | 60 | 30 mg/m^2 over 30 min followed by 30 mg/m^2 over 4 h
